Compound activity deposited in PubChem by The Scripps Research Institute Molecular Screening Center.
PREPL inhibitor = inhibits the human prolyl oligopeptidase-like enzyme | recombinant PREPL, fluorescence polarization activity-based probe | 320,000 tested, 0.68% active | Q4J6C6 | inhibition, % at 5.96 µM
LYPLA1 inh = counter-screen for PME1 inhibitors: inhibitors of human LYPLA1; 320,000 tested, 0.16% active; inhibition, % at 5.9 µM; O75608; recombinant LYPLA1, FP-Rh probe fluorescence polarization;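 active = inhibition above the mean of all tested compounds plus 3 SD, set per campaign, cut at about 14% in these data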;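 also: inhibitors block serine hydrolase probe labeling of LYPLA1 so polarization falls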
procasp3 activ = procaspase-3 (human) activation; 330,000 tested, 0.11% active; recombinant procaspase-3 D3A, Ac-DEVD-pNA absorbance 405 nm; AID 463141; P42574; activation, % at 8.5 µM;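 active = activation above the mean of all tested compounds plus 3 SD, cut at about 21% in these data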
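Assay system: Procaspase-3 D3A mutant, all three cleavage aspartates alanine. Buffer or medium: Zinc-free HEPES saline buffer with Triton X-100. Times: 1 h compound preincubation, 2 h substrate hydrolysis at 25 °C. Measured by: 405 nm absorbance of p-nitroaniline, reads at 0 and 120 min. Read-out basis: percent activation relative to control range. Replicates: singlicate.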
LYPLA2 counter = counter-screen for PME1 inhibitors: inhibitors of human LYPLA2. O95372. recombinant LYPLA2, FP-Rh probe fluorescence polarization. inhibition, % at 5.9 µM. 320,000 tested, 0.38% active. AID 2177;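 active = inhibition above the screen-wide mean plus 3 SD, limit set per campaign, cut at about 26% in these data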
Target sequence (O95372 whole entry, looked up): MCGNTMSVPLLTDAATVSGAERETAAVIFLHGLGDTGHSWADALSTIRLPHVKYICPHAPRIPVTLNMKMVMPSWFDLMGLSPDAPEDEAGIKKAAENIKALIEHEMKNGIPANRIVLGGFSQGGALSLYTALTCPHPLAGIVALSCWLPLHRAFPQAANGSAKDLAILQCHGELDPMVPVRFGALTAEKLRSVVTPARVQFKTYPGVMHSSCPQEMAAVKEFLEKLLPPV
procasp7 counter = counter-screen: procaspase-7 (human) activation. P55210. recombinant procaspase-7, Ac-DEVD-pNA absorbance 405 nm; D23A/D198A/D206A triple mutant, cannot self-cleave; scale: DMSO 0, 5 µM enzyme 100. activation, % at 8.5 µM. 330,000 tested, 0.093% active. AID 463210;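 active = percent activation above the screen-wide mean plus 3 SD, cut at about 25% in these data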
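Material: Procaspase-7 triple mutant (PC-7 D3A) | Quantity: 2 µM procaspase-7 mutant as dispensed | Reagent: DEVD-pNA substrate | Times: 1 h preincubation, 2 h reaction | Technique: 405 nm absorbance of p-nitroaniline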
PREPL inh cf = confirmation of human PREPL enzyme inhibitors; shares compounds with PREPL inhibitor; recombinant PREPL, fluorescence polarization activity probe; inhibition, % at 5.96 µM; 2,000 tested, 67% active; AID 2803
A number is an active result; – = inactive; · = no result shown. Rows were chosen to be rich in hits. Some 1.1% of all compounds tested hit in one or more screens of this group. Rule as the data show it, unless noted: active = inhibition above about 43%; inactive = the rest.

SMILES	PREPL inhibitor	LYPLA1 inh	procasp3 activ	LYPLA2 counter	procasp7 counter	PREPL inh cf
C=CCn1c(O)c(C(C)=NCCC(c2ccccc2)c2ccccc2)c(=O)[nH]c1=O	–	–	–	–	–	·
CCCCn1c(O)c(C(=O)/C=C/c2ccc3c(c2)OCO3)c(=O)[nH]c1=O	–	–	–	–	–	·
CCCC/C(C)=C/[C@@H](NP(=O)(c1ccccc1)c1ccccc1)c1ccccc1	–	–	–	–	–	·
Cc1ccc(N)cc1N	53.5	–	–	–	–	–
COc1ccc(OC)c(CC(=O)N(C)C2CCCN(Cc3ccccc3F)C2)c1 (stereo unspecified)	–	–	–	–	–	·
CCCCn1c(O)c(C(C)=NCCc2c[nH]c3ccccc23)c(=O)[nH]c1=O	44.4	–	–	–	–	–
NC(N)=N/N=C/c1ccc(N(c2ccccc2)c2ccccc2)cc1	76.7	–	–	–	–	67.8
CCn1nc(-c2ccccc2)nc2c(=O)n(C)c(=O)nc1-2	55.8	89.2	–	96.1	–	43.6
Cc1ccc(-n2nc(C)cc2NC(=O)COc2cc(C)cc3oc(=O)c4c(c23)CCC4)cc1	–	–	–	–	–	·
CCCCn1c(O)c(C(CC)=NCc2ccc3c(c2)OCO3)c(=O)[nH]c1=O	48.7	–	–	–	–	49.1
C=CCn1c(O)c(C(C)=NCCc2c[nH]c3ccccc23)c(=O)[nH]c1=O	49.0	–	–	–	–	47.8
CC(NS(=O)(=O)OCC(Cl)(Cl)Cl)c1ccccc1 (stereo unspecified)	–	–	–	–	–	·
C=CCn1c(O)c(C(CC)=NCc2ccc3c(c2)OCO3)c(=O)[nH]c1=O	55.1	–	–	–	–	53.3
COc1ccc2[nH]c(C)c(CCNCc3cn(C)c4ccccc34)c2c1	69.9	–	–	–	–	54.2
COc1ccc(-c2nc3ccccc3c(=O)n2-c2ccc(OC)cc2)cc1	–	–	–	–	–	·
Cc1[nH]c2ccccc2c1CCNCc1cccnc1	–	–	–	–	–	·
COc1ccc2nc3oc(C(=O)N4CCC5(CC4)OCCO5)cc3cc2c1	–	–	–	–	–	·
CCN1C[C@]2(COC(=O)c3ccccc3N)CC[C@H](OC)C34[C@@H]5C[C@H]6[C@H](OC)[C@@H]5[C@](O)(C[C@@H]6OC)[C@@](O)([C@H]13)[C@@H](OC)[C@@H]42	53.1	–	–	–	–	46.3
COC(=O)C1=C(c2cccc(OCc3ccccc3)c2)C[C@@H]2CC[C@H]1N2C(=O)NCCOc1ccccc1	–	–	–	–	–	·
C=CCN1C(=O)c2ccccc2Sc2ccc(C(=O)N3CCC4(CC3)OCCO4)cc21	–	–	–	–	–	·
Oc1ccccc1-[n+]1c(-c2ccccc2)cc(-c2ccccc2)cc1-c1ccccc1	–	–	–	–	–	·
COC(=O)[C@@H]1C[C@@]1(C)[C@@H](NP(=O)(c1ccccc1)c1ccccc1)c1ccccc1	48.0	–	–	–	–	55.8
Cc1nc2ccccc2c(=O)n1-c1cc(F)ccc1F	–	–	–	–	–	·
CC(C)C[C@H](NC(=O)[C@@H]1CCCN1C(=O)[C@@H](N)Cc1ccc(O)cc1)C(=O)NCC(N)=O	–	–	–	–	–	·
C[n+]1c(-c2ccccc2)cc(CCCCc2cc(-c3ccccc3)[n+](C)c(-c3ccccc3)c2)cc1-c1ccccc1	45.8	–	–	–	–	46.2
Brc1ccc(Oc2cc(Br)c(Br)cc2Br)c(Br)c1	–	–	–	–	–	·
CCN1CC2(COC(=O)c3ccccc3N)CCC(OC)C34C5CC6C(OC)CC(O)(C5C6OC)C(O)(C(OC)C23)C14 (stereo unspecified)	45.0	–	–	–	–	45.1
CCCNC(=O)N1[C@H]2CC[C@@H]1C(C(=O)OC)=C(c1ccc(C(C)=O)cc1)C2	–	–	–	–	–	·
COc1ccn(C)c(=O)c1C#N	–	–	–	–	–	·
O=C(c1ccc2c(c1)N(Cc1ccccc1)CCS2)N1CCC2(CC1)OCCO2	57.7	–	–	–	–	54.6
